ChEMBL document CHEMBL4350962, “Expanding the Chemical Space of Withaferin A by Incorporating Silicon To Improve Its Clinical Potential on Human Ovarian Carcinoma Cells” (J Med Chem, 2019)

What was measured:
ARPE-19 = assay: Cytotoxicity against human ARPE19 cells measured after 96 hrs by MTT assay; format: cell-based; conditions: ARPE-19, 96 h
In short: (§1)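 Cells kept in DMEM or RPMI 1640 with 10% FBS and 5% penicillin-streptomycin at 37 °C, 5% CO2, seeded at 1 x 10⁴ cells/mL and left 24 h to adhere. Compounds or vehicle added over a concentration range for 96 h, then MTT 4 h; formazan dissolved in DMSO, absorbance read at 540 nm relative to control. IC50 given as mean ± SD of three independent experiments in duplicate.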

[1] = Selectivity index, ratio of IC50 for human ARPE19 cells to IC50 for cisplatin-resistant human A2780/CP70 cells; format: toxicity; conditions: ARPE19 cells versus cisplatin-resistant A2780/CP70 cells, read-out: Ratio IC50
A2780 = assay: Antiproliferative activity against cisplatin-sensitive human A2780 cells measured after 96 hrs by MTT assay; format: functional, cell-based; conditions: A2780, 96 h; in short: as §1
[2] = Selectivity index, ratio of IC50 for human ARPE19 cells to IC50 for cisplatin-sensitive human A2780 cells; format: toxicity; conditions: ARPE19 cells versus cisplatin-sensitive A2780 cells, read-out: Ratio IC50
[3] = Antiproliferative activity against cisplatin-resistant human A2780/CP70 cells measured after 96 hrs by MTT assay; format: functional; conditions: A2780/CP70, 96 h; in short: as §1

SMILES	IC50 (A2780)	IC50 (ARPE-19)	selectivity ratio [1]	selectivity ratio [2]	IC50 [3]
CC1=C(CO[Si](C)(C)C(C)C)C(=O)O[C@@H]([C@@H](C)[C@H]2CC[C@H]3[C@@H]4C[C@H]5O[C@]56C(=O)C=CC(=O)[C@]6(C)[C@H]4CC[C@]23C)C1	43 nM	2140 nM	62.9	49.8	34 nM
CC1=C(CO[Si](C)(C)C)C(=O)O[C@@H]([C@@H](C)[C@H]2CC[C@H]3[C@@H]4C[C@H]5O[C@]56C(=O)C=CC(=O)[C@]6(C)[C@H]4CC[C@]23C)C1	41 nM	820 nM	11.9	20	68.8 nM
CCC[Si](CCC)(CCC)OCC1=C(C)C[C@H]([C@@H](C)[C@H]2CC[C@H]3[C@@H]4C[C@H]5O[C@]56C(=O)C=CC(=O)[C@]6(C)[C@H]4CC[C@]23C)OC1=O	69 nM	1740 nM	82.9	25.2	21 nM
CC1=C(CO)C(=O)O[C@@H]([C@@H](C)[C@H]2CC[C@H]3[C@@H]4C[C@H]5O[C@]56C(=O)C=CC(=O)[C@]6(C)[C@H]4CC[C@]23C)C1	7.3 nM	32 nM	> 32	4.3	< 1 nM
CC1=C(CO)C(=O)O[C@@H]([C@@H](C)[C@H]2CC[C@H]3[C@@H]4C[C@H]5O[C@]56[C@@H](O[Si](C)(C)C(C)C)C=CC(=O)[C@]6(C)[C@H]4CC[C@]23C)C1	34 nM	310 nM	13.5	9.1	23 nM
CC1=C(CO)C(=O)O[C@@H]([C@@H](C)[C@H]2CC[C@H]3[C@@H]4C[C@H]5O[C@]56[C@@H](O)C=CC(=O)[C@]6(C)[C@H]4CC[C@]23C)C1 [WITHAFERIN A]	32.7 nM	37 nM	1.2	1.1	32 nM
CCC[Si](CCC)(CCC)OCC1=C(C)C[C@H]([C@@H](C)[C@H]2CC[C@H]3[C@@H]4C[C@H]5O[C@]56[C@@H](O)C=CC(=O)[C@]6(C)[C@H]4CC[C@]23C)OC1=O	32 nM	30 nM	8.3	0.9	3.6 nM
CC1=C(CO[Si](C)(C)C(C)C)C(=O)O[C@@H]([C@@H](C)[C@H]2CC[C@H]3[C@@H]4C[C@H]5O[C@]56[C@@H](O)[C@@H](n5ccnc5)CC(=O)[C@]6(C)[C@H]4CC[C@]23C)C1	20 nM	52 nM	2.7	2.6	19 nM
CC[Si](CC)(CC)OCC1=C(C)C[C@H]([C@@H](C)[C@H]2CC[C@H]3[C@@H]4C[C@H]5O[C@]56C(=O)C=CC(=O)[C@]6(C)[C@H]4CC[C@]23C)OC1=O	35 nM	1870 nM	93.5	53.5	20 nM
CC1=C(CO[Si](C)(C)c2ccccc2)C(=O)O[C@@H]([C@@H](C)[C@H]2CC[C@H]3[C@@H]4C[C@H]5O[C@]56C(=O)C=CC(=O)[C@]6(C)[C@H]4CC[C@]23C)C1	59 nM	2300 nM	–	39.1	> 100 nM
CCCC[Si](CCCC)(CCCC)OCC1=C(C)C[C@H]([C@@H](C)[C@H]2CC[C@H]3[C@@H]4C[C@H]5O[C@]56C(=O)C=CC(=O)[C@]6(C)[C@H]4CC[C@]23C)OC1=O	53 nM	617 nM	–	11.6	> 100 nM
CC1=C(CO[Si](C)(c2ccccc2)c2ccccc2)C(=O)O[C@@H]([C@@H](C)[C@H]2CC[C@H]3[C@@H]4C[C@H]5O[C@]56C(=O)C=CC(=O)[C@]6(C)[C@H]4CC[C@]23C)C1	35 nM	2050 nM	–	58.6	> 100 nM

Second part, led by results:

IC50 (A2780)	SMILES	IC50 (ARPE-19)	selectivity ratio [1]	selectivity ratio [2]	IC50 [3]
22 nM	CC1=C(CO[Si](C)(c2ccccc2)c2ccccc2)C(=O)O[C@@H]([C@@H](C)[C@H]2CC[C@H]3[C@@H]4C[C@H]5O[C@]56[C@@H](O)C=CC(=O)[C@]6(C)[C@H]4CC[C@]23C)C1	70 nM	2.5	3.2	28.3 nM
27 nM	CCCC[Si](CCCC)(CCCC)OCC1=C(C)C[C@H]([C@@H](C)[C@H]2CC[C@H]3[C@@H]4C[C@H]5O[C@]56[C@@H](O)C=CC(=O)[C@]6(C)[C@H]4CC[C@]23C)OC1=O	260 nM	11.8	9.6	22 nM
2.9 nM	CC1=C(CO[Si](C)(C)c2ccccc2)C(=O)O[C@@H]([C@@H](C)[C@H]2CC[C@H]3[C@@H]4C[C@H]5O[C@]56[C@@H](O[Si](C)(C)c5ccccc5)C=CC(=O)[C@]6(C)[C@H]4CC[C@]23C)C1	309 nM	10.7	107	29 nM
> 100 nM	CC[Si](CC)(CC)OCC1=C(C)C[C@H]([C@@H](C)[C@H]2CC[C@H]3[C@@H]4C[C@H]5O[C@]56[C@@H](O)C=CC(=O)[C@]6(C)[C@H]4CC[C@]23C)OC1=O	30 nM	2.3	–	12.8 nM
1.5 nM	CCCCCCCC[Si](C)(C)OCC1=C(C)C[C@H]([C@@H](C)[C@H]2CC[C@H]3[C@@H]4C[C@H]5O[C@]56[C@@H](O[Si](C)(C)CCCCCCCC)C=CC(=O)[C@]6(C)[C@H]4CC[C@]23C)OC1=O	318 nM	12.8	212	24.9 nM
46 nM	CC1=C(CO[Si](c2ccccc2)(c2ccccc2)C(C)(C)C)C(=O)O[C@@H]([C@@H](C)[C@H]2CC[C@H]3[C@@H]4C[C@H]5O[C@]56[C@@H](O)C=CC(=O)[C@]6(C)[C@H]4CC[C@]23C)C1	2300 nM	79.1	49.9	29 nM
35 nM	CC1=C(CO[Si](C(C)C)(C(C)C)C(C)C)C(=O)O[C@@H]([C@@H](C)[C@H]2CC[C@H]3[C@@H]4C[C@H]5O[C@]56C(=O)C=CC(=O)[C@]6(C)[C@H]4CC[C@]23C)C1	37.5 nM	1.1	1.1	35 nM
10 nM	CCCCCCCC[Si](C)(C)OCC1=C(C)C[C@H]([C@@H](C)[C@H]2CC[C@H]3[C@@H]4C[C@H]5O[C@]56[C@@H](O)C=CC(=O)[C@]6(C)[C@H]4CC[C@]23C)OC1=O	32 nM	1	3.2	33 nM
